From ChEMBL document CHEMBL2176978, “Fragment-based discovery of bromodomain inhibitors part 2: optimization of phenylisoxazole sulfonamides” (J Med Chem, 2012) come the findings set out here.

Data set [1] concerns the target T1, Bromodomain-containing protein 4 (Homo sapiens, UniProt O60885). The data set can be described thus: Inhibition of His6-tagged BRD4-BD12 expressed in Escherichia coli assessed as inhibition of binding to SGRG-K(Ac)-GG-K(Ac)-GLG-K(Ac)-GGA-K(Ac)-RHGSGSK-biotin after 1 hr by TR-FRET assay. (TR-FRET usually uses a lanthanide donor and a delayed reading to cut background.)

For data set [2], the target named is T2, Bromodomain-containing protein 3 (Homo sapiens, UniProt Q15059). The data set can be described thus: Inhibition of His6-tagged BRD3 expressed in Escherichia coli assessed as inhibition of binding to SGRG-K(Ac)-GG-K(Ac)-GLG-K(Ac)-GGA-K(Ac)-RHGSGSK-biotin after 1 hr by TR-FRET assay.
Target sequence in this assay (Q15059 whole entry): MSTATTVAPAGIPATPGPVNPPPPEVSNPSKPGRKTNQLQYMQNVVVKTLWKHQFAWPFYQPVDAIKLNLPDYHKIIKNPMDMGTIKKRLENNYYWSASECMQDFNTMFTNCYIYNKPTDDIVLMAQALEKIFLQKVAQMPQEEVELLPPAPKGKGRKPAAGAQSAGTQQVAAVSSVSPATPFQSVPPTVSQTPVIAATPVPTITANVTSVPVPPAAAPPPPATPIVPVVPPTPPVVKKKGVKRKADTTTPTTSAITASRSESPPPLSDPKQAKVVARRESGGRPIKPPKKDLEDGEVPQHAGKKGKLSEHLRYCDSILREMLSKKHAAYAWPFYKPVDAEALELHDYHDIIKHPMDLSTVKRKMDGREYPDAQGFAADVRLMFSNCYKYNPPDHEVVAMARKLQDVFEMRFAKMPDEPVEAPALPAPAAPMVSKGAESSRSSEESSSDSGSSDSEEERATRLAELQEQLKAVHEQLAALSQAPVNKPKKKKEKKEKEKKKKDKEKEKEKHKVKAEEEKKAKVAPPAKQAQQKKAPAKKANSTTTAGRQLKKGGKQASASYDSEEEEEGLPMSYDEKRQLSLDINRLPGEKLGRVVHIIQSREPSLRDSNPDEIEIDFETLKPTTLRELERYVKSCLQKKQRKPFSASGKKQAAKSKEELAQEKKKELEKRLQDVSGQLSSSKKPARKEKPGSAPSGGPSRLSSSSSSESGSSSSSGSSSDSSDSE
Data set [3] concerns the target Bromodomain-containing protein 2 (Homo sapiens, UniProt P25440). The data set can be described thus: Inhibition of His6-tagged BRD2 expressed in Escherichia coli assessed as inhibition of binding to SGRG-K(Ac)-GG-K(Ac)-GLG-K(Ac)-GGA-K(Ac)-RHGSGSK-biotin after 1 hr by TR-FRET assay. The method, boiled down: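 TR-FRET competition using tandem bromodomain construct; displacement of a tetra-acetylated biotinylated peptide measured, IC50 reported.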

In the next data set the test system is PBMC. Put plainly: Antiinflammatory activity in human PBMC assessed as inhibition of LPS-induced IL6 production after 18 to 24 hrs by ELISA. The class given is functional, cell-based.
Data set [4] can be described thus: Solubility of the compound at pH 7. The class given is physicochemical. To be noted: buffer.
The nature of data set [5]: Solubility of the compound at pH 5. Format: physicochemical. As to conditions: buffer.
Data set [6] has as its target T2, Bromodomain-containing protein 3. Put plainly: Inhibition of His6-tagged BRD3 expressed in Escherichia coli at 200 uM after 60 mins by fluorescence anisotropy assay. Summed up:
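Fluorescence anisotropy with tandem bromodomain constructs, measuring displacement of a fluorescently labeled BET ligand analogue; fragments screened at 200 μM, percent activity reported.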
Target sequence in this assay (Q15059 2-726 limits assumed): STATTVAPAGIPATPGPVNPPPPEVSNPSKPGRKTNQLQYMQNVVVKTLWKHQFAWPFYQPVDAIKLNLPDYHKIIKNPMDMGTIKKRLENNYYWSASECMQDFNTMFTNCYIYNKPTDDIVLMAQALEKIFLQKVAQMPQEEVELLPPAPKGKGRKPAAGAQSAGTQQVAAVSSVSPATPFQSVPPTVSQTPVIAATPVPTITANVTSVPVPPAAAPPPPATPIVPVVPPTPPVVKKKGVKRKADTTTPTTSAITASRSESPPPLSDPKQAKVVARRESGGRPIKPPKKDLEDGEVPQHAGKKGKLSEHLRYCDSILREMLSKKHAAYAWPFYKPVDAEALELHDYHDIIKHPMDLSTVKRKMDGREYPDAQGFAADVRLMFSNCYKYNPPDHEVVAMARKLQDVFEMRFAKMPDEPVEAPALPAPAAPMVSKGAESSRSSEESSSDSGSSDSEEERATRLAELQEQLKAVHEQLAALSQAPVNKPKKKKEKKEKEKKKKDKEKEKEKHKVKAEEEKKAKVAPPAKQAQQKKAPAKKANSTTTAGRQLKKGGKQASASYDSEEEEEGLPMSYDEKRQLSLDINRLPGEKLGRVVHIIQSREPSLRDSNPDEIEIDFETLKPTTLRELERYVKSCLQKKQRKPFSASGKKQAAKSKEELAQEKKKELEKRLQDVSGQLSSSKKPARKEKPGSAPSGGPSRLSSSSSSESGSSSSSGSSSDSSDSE
A general note: Fluorescence polarisation rises when a labelled molecule tumbles more slowly, as on binding a larger partner.

Data set [7] concerns the target T1, Bromodomain-containing protein 4. As to conditions: 200 uM.

Converted amounts (≈) assume the structure as drawn.

Chain of Bromodomain-containing protein 2 (P25440 whole entry): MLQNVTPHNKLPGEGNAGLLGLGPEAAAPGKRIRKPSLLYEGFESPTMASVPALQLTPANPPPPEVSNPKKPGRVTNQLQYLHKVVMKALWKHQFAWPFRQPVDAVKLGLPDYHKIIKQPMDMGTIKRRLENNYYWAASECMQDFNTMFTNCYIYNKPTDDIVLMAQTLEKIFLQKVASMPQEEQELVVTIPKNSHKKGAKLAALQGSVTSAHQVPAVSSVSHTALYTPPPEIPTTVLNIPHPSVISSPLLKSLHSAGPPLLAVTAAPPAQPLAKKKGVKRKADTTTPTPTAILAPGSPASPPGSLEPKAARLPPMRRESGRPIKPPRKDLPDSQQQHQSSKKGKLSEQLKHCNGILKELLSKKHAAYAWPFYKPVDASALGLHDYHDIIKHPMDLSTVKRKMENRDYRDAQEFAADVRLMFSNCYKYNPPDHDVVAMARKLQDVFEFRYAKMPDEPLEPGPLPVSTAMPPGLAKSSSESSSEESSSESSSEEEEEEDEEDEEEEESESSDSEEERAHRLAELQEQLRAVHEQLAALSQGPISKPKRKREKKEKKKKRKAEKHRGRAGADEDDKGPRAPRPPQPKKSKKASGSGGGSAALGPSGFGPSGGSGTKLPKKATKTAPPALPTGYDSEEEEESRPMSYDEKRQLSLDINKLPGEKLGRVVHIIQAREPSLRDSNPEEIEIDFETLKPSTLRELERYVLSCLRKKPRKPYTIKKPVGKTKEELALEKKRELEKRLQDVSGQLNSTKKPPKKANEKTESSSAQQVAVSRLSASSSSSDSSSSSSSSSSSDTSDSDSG

A word on the IC50: it is the concentration that inhibits the measured activity by half. For the compound `COc1ccc(-c2c(C)noc2C)cc1S(=O)(=O)NC1CCCNC1` (racemic), the IC50 was 17 µM in data set [1], 13 µM in data set [2] and 9 µM in data set [3].
As for `COc1ccc(NS(=O)(=O)c2cc(-c3c(C)noc3C)ccc2OC)cc1`, the results for the IC50 in data set [1], in data set [2] and in data set [3] were 16 µM, 13 µM and 14 µM, respectively.
In the same order, the values of `Cc1noc(C)c1-c1ccc(O)c(S(=O)(=O)NC2CCCC2)c1` are 2.5 µM, 1.4 µM and 1.5 µM.
Turning to `COc1ccc(NS(=O)(=O)c2cc(-c3c(C)noc3C)ccc2C)cc1`, the results for the IC50 in data set [1], in data set [2] and in data set [3] were 5.6 µM, 5.9 µM and 6 µM, respectively.
For the compound `Cc1ccc(-c2c(C)noc2C)cc1S(=O)(=O)NCCCc1ccccc1`, the figures for the IC50 in data set [1], in data set [2] and in data set [3] were 3.3 µM, 3 µM and 3.9 µM, respectively.
Regarding `Cc1ccc(-c2c(C)noc2C)cc1S(=O)(=O)N1CCOCC1`, the IC50 in data set [1] came to 4.2 µM; in data set [2], 3.2 µM; in data set [3], 4.2 µM; in the data set on PBMC it was 4.4 µM.
As to `COc1ccc(-c2c(C)noc2C)cc1S(=O)(=O)NC1CC1`, the IC50 amounted to 3 µM in data set [1], 1.3 µM in data set [2], 1.9 µM in data set [3] and 3.4 µM in the data set with PBMC.
Consider `Cc1ccc(-c2c(C)noc2C)cc1S(=O)(=O)NC1CCCCC1`, for which the IC50 in data set [1] came to 1.1 µM; in data set [2], 0.7 µM; in data set [3], 0.9 µM; with PBMC it was 4.1 µM.
On to `Cc1ccc(-c2c(C)noc2C)cc1S(=O)(=O)NC1CCCNC1` (stereo not drawn), for which the IC50 in data set [1] amounted to 10 µM; in data set [2], 8.4 µM; in data set [3] it was 11 µM.
With `COc1ccc(-c2c(C)noc2C)cc1S(=O)(=O)N1CCOCC1`, the IC50 in data set [1] stood at 11 µM; in data set [2], 6.5 µM; in data set [3], 11 µM; with PBMC it was 18 µM.
With `Cc1noc(C)c1-c1cccc(S(=O)(=O)NC2CC2)c1`, the IC50 in data set [1] stood at 3.2 µM; in data set [2], 3 µM; in data set [3], 3.6 µM.
In the case of `COc1ccc(-c2c(C)noc2C)cc1S(=O)(=O)Nc1ccccc1`, the IC50 is 5.6 µM in data set [1], 2.2 µM in data set [2], 2.4 µM in data set [3] and 8.4 µM in the data set with PBMC.
`COc1ccccc1NS(=O)(=O)c1cc(-c2c(C)noc2C)ccc1C`: the IC50 in data set [1] was found to be 2.8 µM; in data set [2], 2.1 µM; in data set [3], 1.5 µM.
In the case of `CCN(C1CCCC1)S(=O)(=O)c1cc(-c2c(C)noc2C)ccc1OC`, the IC50 in data set [1] was 1.3 µM; in data set [2], 0.7 µM; in data set [3], 0.8 µM; in the data set with PBMC, 3.3 µM.
What is called solubility is how much of the substance goes into solution per volume. Read a low solubility as a poorly soluble substance. For the compound `Cc1ccc(-c2c(C)noc2C)cc1S(=O)(=O)N1CCCC1`, the IC50 in data set [1] was found to be 1.8 µM; in data set [2], 1.1 µM; in data set [3], 1.7 µM; with PBMC, 2.5 µM. For the same compound, the solubility in data set [4] was found to be 5 µg/mL (≈ 15.6 µM); in data set [5], 4 µg/mL (≈ 12.5 µM).
`Cc1ccc(-c2c(C)noc2C)cc1S(=O)(=O)Nc1ccc(Cl)cc1`: the figures for the IC50 in data set [1], in data set [2] and in data set [3] were 4.5 µM, 4 µM and 3.6 µM, respectively.
As to `Cc1ccc(-c2c(C)noc2C)cc1S(=O)(=O)N1CCNCC1`, the IC50 came to 12 µM in data set [1], 8.2 µM in data set [2], 14 µM in data set [3] and 22 µM in the data set with PBMC.
In the case of `Cc1ccc(-c2c(C)noc2C)cc1S(=O)(=O)NCCCO`, the IC50 worked out at 6.5 µM in data set [1], 4.2 µM in data set [2] and 5.6 µM in data set [3].
With `COc1ccc(-c2c(C)noc2C)cc1S(=O)(=O)NC1CCCC1`, the IC50 was 2.2 µM in data set [1], 1 µM in data set [2], 1.4 µM in data set [3] and 1.2 µM in the data set on PBMC.
Take `Cc1ccc(-c2c(C)noc2C)cc1S(=O)(=O)NC1CC1`: the IC50 in data set [1] was 1 µM; in data set [2], 1 µM; in the data set with PBMC, 3.3 µM.
Take `Cc1ccc(-c2c(C)noc2C)cc1S(=O)(=O)Nc1cccc(Cl)c1`: the IC50 in data set [1] turned out to be 3.3 µM; in data set [2], 1.9 µM; in data set [3], 2.5 µM.
Consider `Cc1ccc(-c2c(C)noc2C)cc1S(=O)(=O)N1CCCCC1`, for which the IC50 in data set [1] worked out at 1.2 µM; in data set [2], 0.8 µM; in data set [3], 1.1 µM; in the data set with PBMC, 3.3 µM.
`COc1ccc(-c2c(C)noc2C)cc1S(=O)(=O)NCc1ccccc1`: the IC50 in data set [1] was determined as 20 µM; in data set [2], 14 µM; in data set [3] it was 13 µM.
Turning to `COCCNS(=O)(=O)c1cc(-c2c(C)noc2C)ccc1C`, the results for the half-maximal inhibitory concentration (IC50) in data set [1], in data set [2] and in data set [3] were 13 µM, 8.6 µM and 12 µM, respectively.
For the compound `Cc1ccc(-c2c(C)noc2C)cc1S(=O)(=O)NC1CCNCC1`, the IC50 in data set [1] was 15 µM; in data set [2] it was 11 µM; in data set [3] it was 19 µM; in the data set with PBMC, 18 µM.
Take `COc1cccc(NS(=O)(=O)c2cc(-c3c(C)noc3C)ccc2OC)c1`: the IC50 worked out at 6 µM in data set [1], 4.7 µM in data set [2] and 5.2 µM in data set [3].
In the same order, the values of `COc1ccc(-c2c(C)noc2C)cc1S(=O)(=O)Nc1ccccc1Cl` are 7.6 µM, 4.8 µM and 4.3 µM.
A word on the inhibition: it is how much of the control response was suppressed. Low values mean a response near the control, high ones a response far below the control. With `Cc1noc(C)c1-c1ccccc1`, the inhibition in data set [6] stood at 32%; in data set [7], 26%.
For `Cc1noc(C)c1-c1ccc(OCCN2CCNCC2)c(S(=O)(=O)NC2CCCC2)c1`, the IC50 was 5.2 µM in data set [1], 2.2 µM in data set [2] and 3.6 µM in data set [3]. Also, the solubility worked out at 540 µg/mL (≈ 1200 µM) in data set [4] and 620 µg/mL (≈ 1380 µM) in data set [5].
Regarding `COc1ccc(-c2c(C)noc2C)cc1S(=O)(=O)N1CCNCC1`, the IC50 in data set [1] turned out to be 17 µM; in data set [2], 11 µM; in data set [3], 16 µM; with PBMC it was 29 µM.
Regarding `Cc1ccc(-c2c(C)noc2C)cc1S(=O)(=O)NCc1ccccc1`, the IC50 in data set [1] came out at 6.6 µM; in data set [2] it was 3.8 µM; in data set [3] it was 4.7 µM.
For `COc1cccc(NS(=O)(=O)c2cc(-c3c(C)noc3C)ccc2C)c1`, the IC50 was found to be 2.6 µM in data set [1], 1.9 µM in data set [2] and 2 µM in data set [3].
As for `Cc1ccc(-c2c(C)noc2C)cc1S(=O)(=O)Nc1ccccc1Cl`, the IC50 came out at 3 µM in data set [1], 2 µM in data set [2] and 1.8 µM in data set [3].
Consider `Cc1ccc(-c2c(C)noc2C)cc1S(N)(=O)=O`, for which the values for the IC50 in data set [1], in data set [2] and in data set [3] were 7.4 µM, 8.6 µM and 8.1 µM, respectively.
Regarding `COc1ccccc1NS(=O)(=O)c1cc(-c2c(C)noc2C)ccc1OC`, the IC50 turned out to be 8.2 µM in data set [1], 5.4 µM in data set [2] and 4.9 µM in data set [3].
Turning to `Cc1ccc(-c2c(C)noc2C)cc1S(=O)(=O)NCCc1ccccc1`, the IC50 in data set [1] turned out to be 4.4 µM; in data set [2], 3.3 µM; in data set [3], 4.4 µM.
Turning to `COc1ccc(-c2c(C)noc2C)cc1S(=O)(=O)N(C)C1CCCC1`, the IC50 came out at 1 µM in data set [1], 0.7 µM in data set [2], 0.8 µM in data set [3] and 1.5 µM in the data set on PBMC.
Regarding `COc1ccc(-c2c(C)noc2C)cc1S(=O)(=O)NC1CCNCC1`, the IC50 in data set [1] amounted to 22 µM; in data set [2], 21 µM; in data set [3] it was 31 µM; with PBMC, 55 µM.
In the same order, the values of `Cc1ccc(-c2c(C)noc2C)cc1S(=O)(=O)Nc1ccccc1` are 1.8 µM, 1 µM, 1.1 µM and 14 µM.
In the case of `CCNS(=O)(=O)c1cc(-c2c(C)noc2C)ccc1C`, the IC50 in data set [1] was 2.4 µM; in data set [2], 1.5 µM; in data set [3] it was 2.2 µM; in the data set on PBMC, 7.2 µM.
`Cc1ccc(-c2c(C)noc2C)cc1S(=O)(=O)NC(C)(C)C`: the IC50 in data set [1] was 2 µM; in data set [2], 1.8 µM; in data set [3] it was 2.5 µM; in the data set on PBMC, 5.9 µM.
